How the values were obtained:
Mus musculus [1] = species: Mus musculus; experiment: Degree of leukopenia produced by compound is assessed form Percent change in white cells on days 5; type: functional
Outline: (§1)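 BDG₁ male mice received a single ip dose on day 0. The dose series topped out at the LD₅₀ level, or at twice the optimal dose for some agents. Total white blood cell count was taken on days 3, 5 and 7 and expressed as % change from untreated controls. Significance was set at p ≤ 0.05 or p ≤ 0.01.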

Mus musculus [2] = species: Mus musculus; experiment: Half-wave potential produced by the compound at their optimal dose; type: functional; set-up: unit not given here
Mus musculus [3] = experiment: Effect of compound on total white blood cell count in BDG1 male mice, after intraperitoneal administration at a dose of 25.6 mg/kg on day 5; type: functional
Outline: (§2)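 Single ip dose given on day 0 to BDG1 male mice over a descending dose series. Total white blood cell count is expressed as % change from untreated control on days 3, 5 and 7. Significance is flagged at p ≤ 0.05 and p ≤ 0.01.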

Mus musculus [4] = experiment: Effect of compound on total white blood cell count in BDG1 male mice, after intraperitoneal administration at a dose of 25.6 mg/kg on day 7; type: functional; outline: as §2
Mus musculus [5] = experiment: Effect of compound on total white blood cell count in BDG1 male mice, after intraperitoneal administration at a dose of 25.6 mg/kg on day 3; type: functional; outline: as §2
Mus musculus [6] = experiment: Effect of compound on total white blood cell count in BDG1 male mice, after intraperitoneal administration at a dose of 51.2 mg/kg on day 3 (highest dose was twice the optimal dose); type: functional
Outline: (§3)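 Single ip dose given on day 0 to BDG₁ male mice. Total white blood cell count measured on days 3, 5 and 7, expressed as % change from control. Highest dose was at the LD₅₀, or at twice the optimal dose where so footnoted. Significance reported at p ≤ 0.05 and p ≤ 0.01. D marks death of one or more mice.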

Mus musculus [7] = experiment: Effect of compound on total white blood cell count in BDG1 male mice, after intraperitoneal administration at a dose of 51.2 mg/kg on day 5 (highest dose was twice the optimal dose); type: functional; outline: as §3
Mus musculus [8] = experiment: Minimum effective dose that show activity against P-388 murine leukemia cells in CDF1 female mice, after intraperitoneal administration (optimal dose is 25.6 mg/kg); type: functional; details: P388, ip, read-out: MED
Outline: (§4)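 10⁶ P-388 ascites cells implanted ip in CDF₁ female mice. Six mice per dose, 10 saline-injected controls, and a concurrent mitomycin C reference group. %T/C = median survival time of treated/control × 100. MED is the lowest dose giving %T/C > 125. Therapeutic ratio = optimal dose/MED.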

Mus musculus [9] = experiment: Number of tumored survivors, 45 days after administration of compound at a dose of 16 mg/kg/day in mice; type: functional
Mus musculus [10] = experiment: Activity of compound dose of 16 mg/kg/day against Murine B-16 Melanocarcinoma in mice; type: functional
Mus musculus [11] = experiment: Activity of compound dose of 4 mg/kg/day against Murine B-16 Melanocarcinoma in mice; type: functional
Mus musculus [12] = experiment: Activity of compound dose of 8 mg/kg/day against Murine B-16 Melanocarcinoma in mice; type: functional
Mus musculus [13] = experiment: Antitumor activity against P-388 murine leukemia cells in CDF1 female mice after intraperitoneal administration at the specified optimal dose of 25.6 mg/kg; type: functional
Mus musculus [14] = experiment: Activity of compound dose of 0.5 mg/kg/day against Murine B-16 Melanocarcinoma in mice; type: functional
Mus musculus [15] = experiment: Activity of compound dose of 1 mg/kg/day against Murine B-16 Melanocarcinoma in mice; type: functional
Mus musculus [16] = experiment: Number of cured survivors, 45 days after administration of compound at a dose of 16 mg/kg/day in mice; type: functional
Mus musculus [17] = experiment: Number of cured survivors, 45 days after administration of compound at a dose of 4 mg/kg/day in mice; type: functional
Mus musculus [18] = experiment: Activity of compound dose of 2 mg/kg/day against Murine B-16 Melanocarcinoma in mice; type: functional
[19] = Therapeutic ratio is expressed as ratio of optimal dose and minimum effective dose; type: ADME; details: mouse; read-out: TR; outline: as §4
Mus musculus [20] = experiment: Effect of compound on total white blood cell count in BDG1 male mice, after intraperitoneal administration at a dose of 12.8 mg/kg on day 7; type: functional; outline: as §2
Mus musculus [21] = experiment: Effect of compound on total white blood cell count in BDG1 male mice, after intraperitoneal administration at a dose of 12.8 mg/kg on day 3; type: functional; outline: as §1
Mus musculus [22] = experiment: Effect of compound on total white blood cell count in BDG1 male mice, after intraperitoneal administration at a dose of 12.8 mg/kg on day 5; type: functional; outline: as §1
Mus musculus [23] = experiment: Effect of compound on total white blood cell count in BDG1 male mice, after intraperitoneal administration at a dose of 25.6 mg/kg on day 3 (highest dose was twice the optimal dose); type: functional
Mus musculus [24] = experiment: Effect of compound on total white blood cell count in BDG1 male mice, after intraperitoneal administration at a dose of 25.6 mg/kg on day 5 (highest dose was twice the optimal dose); type: functional
Mus musculus [25] = experiment: Effect of compound on total white blood cell count in BDG1 male mice, after intraperitoneal administration at a dose of 25.6 mg/kg on day 7 (highest dose was twice the optimal dose); type: functional
Mus musculus [26] = experiment: Minimum effective dose that show activity against P-388 murine leukemia cells in CDF1 female mice, after intraperitoneal administration (optimal dose is 12.8 mg/kg); type: functional; details: P388, ip, read-out: MED; outline: as §4
Mus musculus [27] = experiment: Antitumor activity against P-388 murine leukemia cells in CDF1 female mice after intraperitoneal administration at the specified optimal dose of 12.8 mg/kg; type: functional
Mus musculus [28] = experiment: Effect of compound on total white blood cell count in BDG1 male mice, after intraperitoneal administration at a dose of 2.24 mg/kg on day 3; type: functional; outline: as §2
Mus musculus [29] = experiment: Effect of compound on total white blood cell count in BDG1 male mice, after intraperitoneal administration at a dose of 2.24 mg/kg on day 7; type: functional; outline: as §2
Mus musculus [30] = experiment: Effect of compound on total white blood cell count in BDG1 male mice, after intraperitoneal administration at a dose of 2.24 mg/kg on day 5; type: functional; outline: as §2
Mus musculus [31] = experiment: Effect of compound on total white blood cell count in BDG1 male mice, after intraperitoneal administration at a dose of 5.3 mg/kg on day 3; type: functional; outline: as §3
Mus musculus [32] = experiment: Effect of compound on total white blood cell count in BDG1 male mice, after intraperitoneal administration at a dose of 5.3 mg/kg on day 5; type: functional; outline: as §3
Mus musculus [33] = experiment: Effect of compound on total white blood cell count in BDG1 male mice, after intraperitoneal administration at a dose of 3.98 mg/kg on day 5; type: functional; outline: as §2
Mus musculus [34] = experiment: Effect of compound on total white blood cell count in BDG1 male mice, after intraperitoneal administration at a dose of 3.98 mg/kg on day 7; type: functional; outline: as §2
Mus musculus [35] = experiment: Effect of compound on total white blood cell count in BDG1 male mice, after intraperitoneal administration at a dose of 3.98 mg/kg on day 3; type: functional; outline: as §2
Mus musculus [36] = experiment: Effect of compound on total white blood cell count in BDG1 male mice, after intraperitoneal administration at a dose of 2.98 mg/kg on day 3; type: functional; outline: as §2
Mus musculus [37] = experiment: Effect of compound on total white blood cell count in BDG1 male mice, after intraperitoneal administration at a dose of 2.98 mg/kg on day 5; type: functional; outline: as §2
Mus musculus [38] = experiment: Effect of compound on total white blood cell count in BDG1 male mice, after intraperitoneal administration at a dose of 2.98 mg/kg on day 7; type: functional; outline: as §2
Mus musculus [39] = experiment: Effect of compound on total white blood cell count in BDG1 male mice, after intraperitoneal administration at a dose of 5.3 mg/kg on day 7; type: functional; outline: as §3
Mus musculus [40] = experiment: Minimum effective dose that show activity against P-388 murine leukemia cells in CDF1 female mice, after intraperitoneal administration (optimal dose is 3.2 mg/kg); type: functional; details: P388, ip, read-out: MED; outline: as §4
Mus musculus [41] = experiment: Antitumor activity against P-388 murine leukemia cells in CDF1 female mice after intraperitoneal administration at the specified optimal dose of 3.2 mg/kg; type: functional

With `C=C(C)CNC1=C(C)C(=O)C2=C(C1=O)[C@H](COC(N)=O)C1(OC)[C@@H]3N[C@@H]3CN21` (stereo partly drawn) the Change (Mus musculus [1]) was -59%, the E1/2 (Mus musculus [2]) was -0.41 and the Change (Mus musculus [3]) was -68%. It also gave a Change (Mus musculus [4]) of -34%, a Change (Mus musculus [5]) of -60% and a Change (Mus musculus [6]) of -60%. It also gave a Change (Mus musculus [7]) of -25%, a minimal effective dose (Mus musculus [8]) of 1.6 mg/kg and a Survivors (Mus musculus [9]) of 1. The T/C (Mus musculus [10]) was 226%, the T/C (Mus musculus [11]) was 160% and the T/C (Mus musculus [12]) was 186%. The T/C (Mus musculus [13]) was 245%, the T/C (Mus musculus [14]) was 122% and the T/C (Mus musculus [15]) was 131%. The Survivors (Mus musculus [16]) was 3, the Survivors (Mus musculus [17]) was 1 and the T/C (Mus musculus [18]) was 146%. For the same compound, the selectivity ratio [19] was 16.
In the case of `COC12[C@@H]3N[C@@H]3CN1C1=C(C(=O)C(NCc3cccs3)=C(C)C1=O)[C@@H]2COC(N)=O` (stereo partly drawn), the Change (Mus musculus [20]) is reported as -2%, the Change (Mus musculus [21]) is reported as -26% and the Change (Mus musculus [22]) is reported as -5%. It also gave a Change (Mus musculus [23]) of -32%, a Change (Mus musculus [24]) of -33% and a Change (Mus musculus [25]) of -11%. The minimal effective dose (Mus musculus [26]) was 3.2 mg/kg, the T/C (Mus musculus [27]) was 167% and the selectivity ratio [19] was 4.
Compound `COC12[C@@H](COC(N)=O)C3=C(C(=O)C(C)=C(N4CC4)C3=O)N1C[C@@H]1[C@H]2N1C` (stereo partly drawn) has a Change (Mus musculus [28]) of 1%, a Change (Mus musculus [29]) of 39% and a Change (Mus musculus [30]) of 11%. It also gave a Change (Mus musculus [31]) of -15%, a Change (Mus musculus [32]) of -20% and a Change (Mus musculus [33]) of -17%. It also gave a Change (Mus musculus [34]) of 7%, a Change (Mus musculus [35]) of -12.3% and a Change (Mus musculus [36]) of 5%. It also gave a Change (Mus musculus [37]) of 25%, a Change (Mus musculus [38]) of 31% and a Change (Mus musculus [39]) of -13%. For the same compound, the minimal effective dose (Mus musculus [40]) was 0.2 mg/kg, the T/C (Mus musculus [41]) was 248% and the selectivity ratio [19] was 16.

From ChEMBL document CHEMBL1121685, “Development of new mitomycin C and porfiromycin analogues” (J Med Chem, 1981)
